System: A2780
Assay: Concentration required to inhibit 50% growth of A2780 human ovarian cancer cells.
Type: functional, cell-based
Procedure, shortened: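 A2780 cells kept at 37 °C, 5% CO2, seeded at 1 × 10^4 cells per well, grown 72 h, then exposed for 24 h to complexes freshly dissolved in deionized water and diluted in RPMI to final 0.1, 1, 10 and 100 µM, in duplicate. Drug medium removed, cells washed with PBS, regrown in fresh medium and counted on day 7 by Coulter counter.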

IC50 [µM] | Substance
6 | CARBOPLATIN
0.5 | CISPLATIN
6 | [(nu6-C6H5C6H5)RuCl(N-ethylethylenediamine)]PF6
55 | [(nu6-C6H5CO2CH3)RuCl(ethylenediamine)]PF6
17 | [(nu6-C6H6)RuCl(ethylenediamine)]PF6
20 | [(nu6-C6H6)RuI(ethylenediamine)]PF6
> 150 | [(nu6-p-cymene)RuBr(CH3CN)2]PF6
> 150 | [(nu6-p-cymene)RuCl2(isonicotinamide)]
9 | [(nu6-p-cymene)RuCl(ethylenediamine)]PF6
8 | [(nu6-p-cymene)RuI(ethylenediamine)]PF6

Source: ChEMBL document CHEMBL1134657, “Inhibition of cancer cell growth by ruthenium(II) arene complexes” (J Med Chem, 2001)
